Only some compounds are listed: those with a hit (about 3.7% of all), similar ones and a draw of the others.
Furin inhibitor: inhibitors of human furin. P09958. purified furin, fluorogenic substrate cleavage. inhibition, % at 20 µM or 30 µM. 220,000 compounds, 0.061% hits; in the data active means inhibition above about 25%
Target sequence (P09958 108-714 limits assumed): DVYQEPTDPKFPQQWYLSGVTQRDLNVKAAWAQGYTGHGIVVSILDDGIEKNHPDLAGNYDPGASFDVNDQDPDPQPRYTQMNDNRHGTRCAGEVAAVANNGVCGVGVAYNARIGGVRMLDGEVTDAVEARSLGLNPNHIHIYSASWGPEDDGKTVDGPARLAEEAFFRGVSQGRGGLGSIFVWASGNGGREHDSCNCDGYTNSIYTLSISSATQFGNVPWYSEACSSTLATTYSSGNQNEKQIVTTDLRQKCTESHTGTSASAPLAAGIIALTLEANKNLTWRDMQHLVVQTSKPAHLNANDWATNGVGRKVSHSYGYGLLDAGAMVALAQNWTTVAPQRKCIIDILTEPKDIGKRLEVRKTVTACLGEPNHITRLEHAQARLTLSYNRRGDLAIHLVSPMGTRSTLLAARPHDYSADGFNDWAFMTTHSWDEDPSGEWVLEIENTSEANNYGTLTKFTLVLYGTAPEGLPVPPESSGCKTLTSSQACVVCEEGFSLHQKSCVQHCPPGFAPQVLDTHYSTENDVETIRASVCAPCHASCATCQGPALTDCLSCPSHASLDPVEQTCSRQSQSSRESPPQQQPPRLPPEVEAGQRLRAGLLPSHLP
NPY Y1 blocker: NPY-Y1 (human) receptor antagonism | P25929 | HEK293-CNG Y1 cells, membrane potential fluorescence; NPY at EC95, then isoproterenol | inhibition, % at 3.6 µM | 200,000 compounds, 1% hits;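 active means inhibition above the campaign mean inhibition of all tested compounds plus 3 SD, cut at about 20% in these data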;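 further: 0% = DMSO wells given NPY plus isoproterenol and 100% = isoproterenol alone without NPY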
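Assay system: HEK293 cells with Y1 receptor plus CNG channel | Probe or stimulus: NPY (25 nM), isoproterenol (1 µM), Ro 20-1724 (25 µM) | Timing: Compound incubation 1 h at room temperature, readout 45 min post-stimulation | Measured by: Membrane-potential fluorescent dye readout | Benchmarks: High control isoproterenol alone, low control NPY with isoproterenol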
NPY Y2 blocker: NPY-Y2 (human) receptor antagonism | P49146 | NPY-Y2 expressing cells, antagonist mode | inhibition, % at 2.7 µM | 140,000 compounds, 0.99% hits | AID 793; in the data active means inhibition above about 17%;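 further: 0% = vehicle with agonist challenge and 100% = reference antagonist with challenge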
NPY-Y1 PAM-ag: potentiators or agonists of human neuropeptide Y receptor Y1 | AID 1304 | 220,000 compounds, 0.37% hits | activation, % at 3.6 µM | NPY-Y1 expressing cells, potentiator/agonist activation; in the data active means activation above about 33%, passing the limit was not always enough;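 further: cells stimulated with NPY at EC10 then isoproterenol at EC100; 0% = low agonist plus stimulus and 100% = saturating agonist plus stimulus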
KCC2 mod: modulators of human KCC2 chloride dependent transport. Q9H2X9. KCC2 cells, thallium flux FluoZin-2 fluorescence. B-score of Tl+ flux slope (higher = more flux/activation; lower = inhibition) at 10 µM. 190,000 compounds, 2.2% hits;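 active means thallium flux slope and its plate-corrected score both differing from the plate sample mean at a set confidence after two filtering rounds, in either direction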;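 further: slope of fluorescence scaled to starting intensity during 10 to 20 s after thallium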
NPY2 pot ag: potentiates or activates human NPY-Y2 receptor | cells expressing NPY-Y2, potentiator/agonist read-out | P49146 | activation, % at 3.6 µM | 220,000 compounds, 0.45% hits; in the data active means activation above about 27%;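 further: cells stimulated with NPY near EC25 plus isoproterenol at EC100; 0% = vehicle plus submaximal agonist and 100% = vehicle plus saturating agonist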
* = called active by the depositor.

Results for COc1ccc(C2C(C(=O)c3cccs3)=C(O)C(=O)N2c2cccc(C)n2)cc1 (configuration not stated) ?
Furin inhibitor: -6.8; NPY-Y1 PAM-ag: 22.5; KCC2 mod: -1.96; NPY2 pot ag: 9.0

How did Cc1ccc(C(=O)CC(=O)COc2ccc(Cl)cc2C)cc1 do in these assays?
Furin inhibitor: -7.1; NPY Y1 blocker: -4.6; NPY Y2 blocker: 8.4; NPY-Y1 PAM-ag: 8.8; KCC2 mod: 17.1*; NPY2 pot ag: -3.3

How did C=CCn1cc(/C=N/Nc2nc3ccccc3[nH]2)c2ccccc21 do in these assays?
Furin inhibitor: -10.3; NPY Y1 blocker: -7.0; NPY Y2 blocker: -2.9; NPY-Y1 PAM-ag: 47.9*; KCC2 mod: 0.578; NPY2 pot ag: 47.2*

What do the screens show for `Cc1ccc(C)c(-n2c(-c3csc(C)c3C)n[nH]c2=S)c1`?
Furin inhibitor: -6.9; NPY Y1 blocker: 7.6; NPY Y2 blocker: 1.8; NPY-Y1 PAM-ag: 14.4; KCC2 mod: 4.03; NPY2 pot ag: 18.2

How did CC(C)Cn1c(N)c(C(=O)COC(=O)CCc2nc3ccccc3s2)c(=O)n(C)c1=O do in these assays?
Furin inhibitor: -19.6; NPY Y1 blocker: 20.4*; NPY-Y1 PAM-ag: 1.0; KCC2 mod: -2.24; NPY2 pot ag: 26.3

How did O=C(Nc1ccccc1Cl)c1cccc(NS(=O)(=O)c2ccccc2)c1 do in these assays?
Furin inhibitor: -14.1; NPY Y1 blocker: -2.1; NPY Y2 blocker: 0.4; NPY-Y1 PAM-ag: 17.6; KCC2 mod: -1.8; NPY2 pot ag: 9.9

Results for Cc1nc(N2CCOCC2)c2c(C)c(C(=O)Nc3ccccc3C(F)(F)F)sc2n1 ?
Furin inhibitor: -12.9; NPY Y1 blocker: 20.4*; NPY-Y1 PAM-ag: -14.5; KCC2 mod: -0.367; NPY2 pot ag: -12.8

What do the screens show for `CSc1ccc(CN(C)CC(=O)Nc2c(F)cccc2F)cc1`?
Furin inhibitor: -18.1; NPY Y1 blocker: -0.5; NPY-Y1 PAM-ag: -6.4; KCC2 mod: -1.03; NPY2 pot ag: 2.1

What do the screens show for `Fc1ccc2nc(Nc3nc4c(F)cccc4s3)sc2c1`?
Furin inhibitor: -15.6; NPY Y1 blocker: -4.8; NPY Y2 blocker: 5.7; NPY-Y1 PAM-ag: 0.4; KCC2 mod: 38.2*; NPY2 pot ag: -4.7

Results for N#Cc1c(NC(=O)CSc2nnc(-c3ccco3)n2-c2ccccc2)sc2c1CCC2 ?
Furin inhibitor: -12.9; NPY Y1 blocker: -4.3; NPY Y2 blocker: 1.5; NPY-Y1 PAM-ag: 110.5*; NPY2 pot ag: 42.6*

What do the screens show for `CN(C)C(=O)CSc1nnc(-c2ccc(F)cc2)c2ccccc12`?
Furin inhibitor: 0.8; NPY-Y1 PAM-ag: 9.5; KCC2 mod: -0.693; NPY2 pot ag: -20.7

How did Cc1ccc(-c2csc3nc[nH]c(=S)c23)cc1 do in these assays?
Furin inhibitor: -15.2; NPY Y1 blocker: 4.6; NPY Y2 blocker: 0.2; NPY-Y1 PAM-ag: 10.2; KCC2 mod: 49.7*; NPY2 pot ag: 1.2

What do the screens show for `N#CC1=C(N)SC(N)=C(C#N)C1CCc1ccccc1`?
Furin inhibitor: -19.6; NPY Y1 blocker: -3.6; NPY Y2 blocker: 7.4; NPY-Y1 PAM-ag: 25.9; KCC2 mod: -3.05*; NPY2 pot ag: 8.9

Results for O=c1[nH]cc(C(F)(F)F)cc1NS(=O)(=O)c1ccccc1[N+](=O)[O-] ?
Furin inhibitor: -18.3; NPY Y1 blocker: 1.5; NPY-Y1 PAM-ag: 3.8; KCC2 mod: -0.00453; NPY2 pot ag: -8.7

What do the screens show for `Cc1ccc(COC(=O)c2nn(C)c(=O)c3ccccc23)cc1`?
Furin inhibitor: -17.3; NPY Y1 blocker: 9.9; NPY-Y1 PAM-ag: -13.2; KCC2 mod: 0.667; NPY2 pot ag: -15.5

Results for CC(C)C(c1nnnn1C(C)(C)C)N1CCN(c2cccc(Cl)c2)CC1 (configuration not stated) ?
Furin inhibitor: -16.5; NPY Y1 blocker: 47.7*; NPY Y2 blocker: 22.3*; NPY-Y1 PAM-ag: -14.2; KCC2 mod: -0.586; NPY2 pot ag: -3.6

How did Cc1c(O)c(CN2CCCC2)cc2c1oc(=O)c1ccccc12 do in these assays?
Furin inhibitor: -14.7; NPY Y1 blocker: -17.2; NPY Y2 blocker: 2.2; NPY-Y1 PAM-ag: 64.8*; KCC2 mod: -0.172; NPY2 pot ag: 56.7*

Results for S=c1[nH]cnc2sc(Nc3ccccc3)nc12 ?
Furin inhibitor: -4.2; NPY-Y1 PAM-ag: 6.3; KCC2 mod: -0.152; NPY2 pot ag: -8.9

Screens: PubChem, several laboratories
